Hsp70 act = transcriptional activators of Hsp70 | activation, % at 10 µM | 200,000 tested, 0.04% active | HeLa Hsp70 promoter luciferase reporter, luminescence; scaled: vehicle 0, proteasome-inhibitor control 100%;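 active = activation above the mean across all tested compounds plus 3 SD, cutoff set per campaign, cut at about 5.5% in these data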;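 note: 100% = MG132 at 30 µM as the positive control and 0% = DMSO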
HSF1 inh = HSF1 inhibition; NIH3T3-HGL HSE-luciferase, MG132-induced, luminescence 8 h; stronger effect = lower value; activity change, negative = inhibition, % at 7.5 µM (by protocol); 300,000 tested, 0.77% active;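 active = more than half of replicate wells show activity change below -50%, luminescence cut by over half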;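 note: luciferase reports HSF-1 transcriptional activity via heat shock element; 0% = median of DMSO wells and -100% = zero luminescence signal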
T cruzi inh = T. cruzi replication inhibition | T. cruzi beta-gal in NIH3T3, luminescence, 90 h | AID 1885 | inhibition, % (concentration not given with the values) | 300,000 tested, 1.4% active;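 active = mean inhibition across valid replicates above about 55%, limit read from the data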;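 note: signal also drops with host cell toxicity which is not excluded here; 0% = plate median of DMSO wells and 100% = zero luminescence signal; higher percent means less beta-gal luminescence so fewer parasites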
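System: NIH/3T3 fibroblasts plus reporter T. cruzi. Medium: DMEM plus 2% FBS. Probe or stimulus: 5000 reporter trypomastigotes per well. Compound: single 50 nL compound addition per well in DMSO. Incubation: co-culture of at least 90 h after 3 h attachment. Detection: GalScreen β-gal luminescence, detergent lysis, 60 min. Evaluation: parasite load inhibition, %.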
HSF-1 act = increases HSF-1 driven luciferase reporter signal; NIH3T3-HGL HSF-1 luciferase reporter, MG132, 8 h; 100% = twice DMSO control signal; activation, % at 9 µM; 300,000 tested, 1.7% active; AID 504408;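 active = mean replicate activation of at least 50% with a set share of replicates each reaching 50%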;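 note: 0% = median of the neutral control wells and 100% = twice that signal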
Lmaj promast = Leishmania major promastigote growth inhibition | inhibition, % at 10 µM | Leishmania major promastigotes, resazurin fluorescence viability | 200,000 tested, 9% active | AID 1063; in the data active = inhibition above about 50%;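 note: promastigotes grown with compound for 44 hours at 28 °C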
* marks the source's active call; other numbers are inactive results; ? = inconclusive; / = no result shown. The full list was thinned out, with hits kept by preference.

SMILES	Hsp70 act	HSF1 inh	T cruzi inh	HSF-1 act	Lmaj promast
CC1=NN(C(N)=S)C(=O)C1N=Nc1ccc(C)c(Br)c1 (stereo not given)	/	26	-24	28	/
O=C(Nc1ccc(S(=O)(=O)Nc2ncccn2)cc1)c1ccc(Cl)c([N+](=O)[O-])c1	/	-3	1	-23	/
O=C(Oc1c(Cl)cc(Cl)c2cccnc12)c1cccc([N+](=O)[O-])c1	0	-34	27	-29	70*
COc1cc(Cl)c(C)cc1NC(=O)c1ccc2c(SCC(=O)O)c3c(nc2c1)CCCC3	0	2	12	6	0
COc1cc2nc(SCc3ccc(Cl)cc3Cl)n(Cc3cccs3)c(=N)c2cc1OC	0	4	77*	18	48
COc1cc(OC)cc(C(=O)Nc2nnc(-c3cccnc3)o2)c1	0	-1	-9	-22	36
Cc1cccc(N2CCN(C(=O)c3cc(C)oc3C)CC2C)c1 (stereo not given)	-1	8	-10	?	56*
Cn1c(N)c(C(=O)Nc2ccc(-c3ccccc3)cc2)sc1=S	/	-52*	17	-63	/
COc1ccc(S(=O)(=O)c2c(N)n(Cc3ccco3)c3nc4ccccc4nc23)cc1	0	8	36	16	72*
O=C(CCCOc1ccc(Cl)cc1Cl)NN1CCOCC1	0	-1	5	3	-1
CCSC1=NC2(CCCCC2)Nc2sc3c(c21)CCCC3	0	17	56*	47	100*
CC(=O)N1CCc2ccc(S(=O)(=O)N3CCN(C)CC3)cc21	0	-6	-3	24	53*
COc1ccc(CCN(C)C(=O)c2cc(-c3ccc(C)cc3)nc3ccccc23)cc1OC	/	2	22	0	/
O=S(=O)(/C=C/c1ccccc1)N1CCN(c2nc(-c3cccnc3)nc3ccccc23)CC1	0	6	34	-13	52*
CCOc1cc(/C=C2\C(=O)N(CCC#N)N=C2C)ccc1OCC(N)=O	0	3	-7	5	-7
O=C(N/N=C/c1ccc(Cl)cc1Cl)c1cccc(N2CCCC2=O)c1	/	10	-2	15	/
CCOC1(OCC)N=C(N)C2(C#N)C(c3cccc(C)c3)C12C#N (stereo not given)	0	2	-8	-8	-2
Cc1ccc(C)c(OCCn2cc(/C=C(/C#N)C(=O)NCC3CCCO3)c3ccccc32)c1 (stereo not given)	0	8	15	3	98*
CCOC(=O)C1CCN(C(=O)COc2ccc(Br)cc2Br)CC1	0	18	-4	24	5
CC(=O)Nc1cccc(NC(=O)CSc2nnc(Cc3cccn3C)n2-c2ccc(F)cc2)c1	0	-65*	-6	-72	1
CCC(CO)NCc1cc(OC)c(OCC(=O)NCCc2ccccc2)cc1Br (stereo not given)	0	/	7	/	97*
Cc1cc(C(=O)Nc2ccc3nc(C)sc3c2)c2ccccc2n1	/	3	-14	35	/
COc1cccc(C(c2nnnn2CCc2ccccc2)N2CCN(c3ccccc3)CC2)c1OC (stereo not given)	0	2	43	4	55*
C=CCn1c(Cc2cccs2)nnc1SCC(=O)NCc1ccco1	-1	-2	-11	20	-9
Cc1ccc2[nH]c(=O)c(CN(CC3CCCO3)S(=O)(=O)c3c(C)ccc4nsnc34)cc2c1 (stereo not given)	0	0	1	-7	95*
SMILES	Hsp70 act	HSF1 inh	T cruzi inh	HSF-1 act	Lmaj promast
COC(=O)c1cc(=O)n(Cc2ccco2)c(=Nc2ccc(F)cc2)s1	0	21	51	31	96*
O=C(COC(=O)/C=C/c1ccco1)Nc1ccc(F)cc1Cl	0	-2	-9	-3	-5
CCOC(=O)C(CCCCOc1cccc(CC)c1)C(=O)OCC	0	2	15	6	45
CSc1cccc(NC(=S)N2CCC(N(C)C(C)C)CC2)c1	0	-12	1	-3	62*
CN1CCN(/N=C/c2cccc(Cl)c2Cl)CC1	0	8	62*	2	8
C(C#CCCCCCCCCC[n+]1ccccc1)#CCCCCCCCCC[n+]1ccccc1	/	-5	8	11	/
Cc1ccc(-c2ccnc(-c3ccc(O)cc3)n2)cc1	0	23	1	65*	4
COc1ccc(/C=C2\SC(=S)N(CCC(=O)Nc3cccc(O)c3)C2=O)cc1	/	67	7	92*	/
Cc1cc(C(=O)Cn2nnc3ccccc3c2=O)c(C)n1-c1ccccc1F	0	-38	2	-48	-4
O=c1ccnc(SCn2nnc3ccccc3c2=O)[nH]1	0	3	-15	-10	-3
COc1ccc(CCNC(=O)c2ccc3c(c2)NC(=O)C(CSCc2cc(C)ccc2C)N3)cc1OC (stereo not given)	/	6	-21	3	/
CCOc1ncccc1C(=O)Nc1nc(SC)ns1	0	19	-8	33	5
Fc1ccc(OCCCCCN2CCCC2)cc1	0	-18	28	-34	87*
O=S(=O)(c1ccccc1)N1CCN(C(=S)Nc2ccccc2Cl)CC1	/	-5	-16	8	/
COc1ccc([N+](=O)[O-])cc1NC(=O)C(C)OC(=O)Cn1[nH]c(=O)c2ccccc2c1=O (stereo not given)	/	1	-2	22	/
CC(C)(C=O)C1=CC(=O)c2ccccc2C1=O	0	/	/	/	56*
C=CCn1c(=N)n(CC(=O)c2ccccc2)c2ccccc21	/	2	-3	23	/
COc1ccc(NS(=O)(=O)c2cc([N+](=O)[O-])ccc2N/N=C\c2c(C)[nH]c3ccccc23)cc1	0	-8	6	13	98*
COc1ccc(C(C(=O)NC2CCCC2)N(C(=O)c2ccoc2C)c2ccc(C)c(C)c2)cc1 (stereo not given)	0	-10	42	-8	75*
CCOC(=O)C1(Cc2ccccc2)CCN(Cc2cnc(N3CCOCC3)s2)CC1	0	-2	59*	-4	5
COc1ccc(OC)c(NC(=O)CSc2nc3n[nH]c(C)c3c(=N)n2-c2cccc(Cl)c2C)c1	/	5	10	10	/
CCN1C(=O)[C@H]2[C@@H](c3ccc(-c4ccc(C(C)=O)cc4)cc3)N[C@@](Cc3ccccc3)(C(=O)OC)[C@H]2C1=O	/	4	16	2	/
CCOc1ccc(N=NC2C(=O)N(C(N)=S)N=C2C)cc1 (stereo not given)	/	25	3	30	/
Cc1cc(Oc2nc3c(C)cccn3c(=O)c2/C=C(\C#N)S(=O)(=O)c2ccc(Cl)cc2)ccc1Cl	0	0	-12	8	80*
OC1c2cc(Br)ccc2N=C2CCCN21 (stereo not given)	/	17	55*	24	/
COc1ccc(Cn2nnnc2CN(Cc2cc3cccc(C)c3[nH]c2=O)C2CCCC2)cc1	0	12	21	3	34
CCOC(=O)c1cc(C#N)c(NCc2ccccc2)nc1C	0	-72*	23	-78	-2
O=C1NC(=S)N/C1=C/c1cccnc1	/	-13	0	-15	/

Source: PubChem
